In ChEMBL document CHEMBL3804807, “Purine analogs as phosphatidylinositol 4-kinase IIIβ inhibitors” (Bioorg Med Chem Lett, 2016):

Key:
Homo sapiens [1] = organism: Homo sapiens; assay: Inhibition of PI4K3 alpha (unknown origin) at 10 uM by ADP-Glo assay relative to control
Summary of the method: (§1)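 PI4K IIIα and PI4K IIIβ activity read by ADP-Glo assay. Each compound was tested at a single concentration of 10 μM, and residual enzyme activity was expressed relative to control.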

Coxsackievirus B3 = assay: Antiviral activity against Human coxsackievirus B3; format: functional, organism-based; conditions: Enterovirus B
Homo sapiens [2] = organism: Homo sapiens; assay: Inhibition of PI4K3 beta (unknown origin) assessed as residual activity at 10 uM by ADP-Glo assay relative to control; summary of the method: as §1
[3] = Cytotoxicity against human HeLa cells; format: cell-based
Hepatitis C virus = assay: Antiviral activity against Hepatitis C virus subtype 1b; format: functional, organism-based, Hepacivirus hominis; conditions: genotype 1b
Human rhinovirus sp. = assay: Antiviral activity against Human rhinovirus; format: functional, organism-based
[4] = Inhibition of PI4K3 beta (unknown origin) by ADP-Glo assay; set-up: species or system Homo sapiens

Row | Compound | inhibition (Homo sapiens [1]) | EC50 (Coxsackievirus B3) | Activity (Homo sapiens [2]) | CC50 [3] | EC50 (Hepatitis C virus) | EC50 (Human rhinovirus sp.) | IC50 [4]
1 | COc1ccc(-n2cnc3c(NCCN4CCOCC4)nc(C)nc32)cc1OC | < 50% | 34 µM | 26% | > 50 µM | 11.5 µM | – | –
2 | COc1ccc(-n2c(OC)nc3c(NCCN4CCOCC4)nc(C)nc32)cc1OC | < 50% | > 50 µM | 86% | > 50 µM | > 44 µM | > 50 µM | –
3 | COc1ccc(-n2c(C)nc3c(NCCN4CCOCC4)nc(C)nc32)cc1OC | < 50% | 8 µM | 14% | > 50 µM | > 44 µM | 40 µM | 0.91 µM
4 | COc1ccc(-n2c(C(F)(F)F)nc3c(NCCN4CCOCC4)nc(C)nc32)cc1OC | < 50% | > 50 µM | 99% | > 50 µM | > 44 µM | > 50 µM | –
5 | COc1ccc(-n2c(-c3ccc(O)cc3)nc3c(NCCN4CCOCC4)nc(C)nc32)cc1OC | < 50% | > 50 µM | 125% | > 50 µM | > 44 µM | > 50 µM | –
6 | COc1ccc(-n2c(Br)nc3c(NCCN4CCOCC4)nc(C)nc32)cc1OC | < 50% | 11 µM | 17% | > 50 µM | 6.7 µM | 25 µM | 5.2 µM
7 | COc1ccc(-n2c(-c3ccc(CO)cc3)nc3c(NCCN4CCOCC4)nc(C)nc32)cc1OC | < 50% | > 50 µM | 103% | > 50 µM | > 44 µM | > 50 µM | –
8 | COc1ccc(-n2c(-c3ccc(F)cc3)nc3c(NCCN4CCOCC4)nc(C)nc32)cc1OC | < 50% | > 50 µM | 78% | > 50 µM | > 44 µM | > 50 µM | –
9 | COc1ccc(-n2c(C)nc3c(NCCN4CCOCC4)nc(C#Cc4ccccc4)nc32)cc1OC | < 50% | 5 µM | 58% | 48 µM | 6 µM | 8 µM | –
10 | COc1ccc(-n2c(C)nc3c(NCCN4CCOCC4)nc(C#N)nc32)cc1OC | < 50% | > 50 µM | 24% | > 50 µM | 14 µM | 31 µM | 2.07 µM
11 | COc1ccc(-n2c(-c3ccc(C=O)cc3)nc3c(NCCN4CCOCC4)nc(C)nc32)cc1OC | < 50% | > 50 µM | 138% | > 50 µM | > 44 µM | > 50 µM | –
12 | COc1ccc(-n2c(C(C)C)nc3c(NCCN4CCOCC4)nc(C)nc32)cc1OC | < 50% | > 50 µM | 65% | > 50 µM | > 44 µM | – | –
13 | COc1ccc(-n2c(C3CCCCC3)nc3c(NCCN4CCOCC4)nc(C)nc32)cc1OC | < 50% | > 50 µM | 79% | > 50 µM | > 44 µM | > 50 µM | –
14 | COc1ccc(-n2c(C)nc3c(NCCN4CCOCC4)nc(-c4cccc(NC(C)=O)c4)nc32)cc1OC | < 50% | 1.6 µM | 14% | > 50 µM | 5.9 µM | 9.3 µM | 2.14 µM
15 | COc1ccc(-n2ccc3c(NCCN4CCOCC4)ncnc32)cc1OC | < 50% | > 50 µM | 74% | > 50 µM | 22 µM | – | –
16 | COc1ccc(-n2c(-c3ccc(C#N)cc3)nc3c(NCCN4CCOCC4)nc(C)nc32)cc1OC | < 50% | > 50 µM | 97% | > 50 µM | > 44 µM | > 50 µM | –
17 | COc1ccc(-n2nnc3c(NCCN4CCOCC4)ncnc32)cc1OC | < 50% | > 50 µM | 41% | > 50 µM | 32 µM | – | –
18 | COc1ccc(-n2c(C)nc3c(NCCN4CCOCC4)nc(-c4cccnc4)nc32)cc1OC | < 50% | 14 µM | 36% | > 50 µM | 15 µM | 3.3 µM | –
